Reference: ChEMBL document CHEMBL5376013, “Design, synthesis and biological evaluation of novel morpholinopyrimidine-5-carbonitrile derivatives as dual PI3K/mTOR inhibitors” (RSC Med Chem, 2024)

Columns and labels:
Type in all cases: functional
Conditions in all cases: read-out: GI
OVCAR-5 = assay: Antitumor activity against human OVCAR-5 cells assessed as growth inhibition at 10 uM relative to control
In short: (§1)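 After drug addition, plates were incubated 48 h at 37 °C under 5% CO2. Adherent cells were fixed with cold TCA (10% final, 60 min, 4 °C) and suspension cells with 16% final TCA. Staining used 0.4% SRB in 1% acetic acid, solubilized in 10 mM trizma, read at A515. Percent growth was calculated from time-zero, control and treated absorbances.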

TK-10 = assay: Antitumor activity against human TK-10 cells assessed as growth inhibition at 10 uM relative to control
In short: (§2)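 Drug exposure 48 h at 37 °C, 5% CO2. Adherent cells fixed with cold TCA (10% final), suspension cells with TCA (16% final). Stained with 0.4% SRB in 1% acetic acid, dissolved in 10 mM Tris, A515. Growth relative to time-zero and untreated control.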

SK-MEL-28 = assay: Antitumor activity against human SK-MEL-28 cells assessed as growth inhibition at 10 uM relative to control; in short: as §2
MCF7 = assay: Antitumor activity against human MCF7 cells assessed as growth inhibition at 10 uM relative to control; in short: as §1
HCT-15 = assay: Antitumor activity against human HCT-15 cells assessed as growth inhibition at 10 uM relative to control; in short: as §1
A549 = assay: Antitumor activity against human A549 cells assessed as growth inhibition at 10 uM relative to control; in short: as §1
SF-539 = assay: Antitumor activity against human SF-539 cells assessed as growth inhibition at 10 uM relative to control; in short: as §1
HT-29 = assay: Antitumor activity against human HT-29 cells assessed as growth inhibition at 10 uM relative to control; in short: as §1
NCI-H460 = assay: Antitumor activity against human NCI-H460 cells assessed as growth inhibition at 10 uM relative to control; in short: as §1
ACHN = assay: Antitumor activity against human ACHN cells assessed as growth inhibition at 10 uM relative to control; in short: as §1
OVCAR-8 = assay: Antitumor activity against human OVCAR-8 cells assessed as growth inhibition at 10 uM relative to control; in short: as §1
NCI-H226 = assay: Antitumor activity against human NCI-H226 cells assessed as growth inhibition at 10 uM relative to control; in short: as §1
786-0 = assay: Antitumor activity against human 786-0 cells assessed as growth inhibition at 10 uM relative to control; in short: as §1
UACC-62 = assay: Antitumor activity against human UACC-62 cells assessed as growth inhibition at 10 uM relative to control; in short: as §2
CCRF-CEM = assay: Antitumor activity against human CCRF-CEM cells assessed as growth inhibition at 10 uM relative to control; in short: as §1
CAKI-1 = assay: Antitumor activity against human CAKI-1 cells assessed as growth inhibition at 10 uM relative to control; in short: as §1
K562 = assay: Antitumor activity against human K562 cells assessed as growth inhibition at 10 uM relative to control; in short: as §1
HL-60 = assay: Antitumor activity against human HL-60 cells assessed as growth inhibition at 10 uM relative to control; in short: as §1
MOLT-4 = assay: Antitumor activity against human MOLT-4 cells assessed as growth inhibition at 10 uM relative to control; in short: as §1
LOX IMVI = assay: Antitumor activity against human LOX IMVI cells assessed as growth inhibition at 10 uM relative to control; in short: as §1
SF-268 = assay: Antitumor activity against human SF-268 cells assessed as growth inhibition at 10 uM relative to control; in short: as §1
NCI-H522 = assay: Antitumor activity against human NCI-H522 cells assessed as growth inhibition at 10 uM relative to control; in short: as §1
U-251 = assay: Antitumor activity against human U-251 cells assessed as growth inhibition at 10 uM relative to control; in short: as §2
SN12C = assay: Antitumor activity against human SN12C cells assessed as growth inhibition at 10 uM relative to control; in short: as §2
HCC 2998 = assay: Antitumor activity against human HCC 2998 cells assessed as growth inhibition at 10 uM relative to control; in short: as §1
RXF 393 = assay: Antitumor activity against human RXF 393 cells assessed as growth inhibition at 10 uM relative to control; in short: as §1
COLO 205 = assay: Antitumor activity against human COLO 205 cells assessed as growth inhibition at 10 uM relative to control; in short: as §1
NCI/ADR-RES = assay: Antitumor activity against human NCI-ADR-RES cells assessed as growth inhibition at 10 uM relative to control; in short: as §1
DU-145 = assay: Antitumor activity against human DU-145 cells assessed as growth inhibition at 10 uM relative to control; in short: as §1
SR = assay: Antitumor activity against human SR cells assessed as growth inhibition at 10 uM relative to control; in short: as §2
SNB-19 = assay: Antitumor activity against human SNB-19 cells assessed as growth inhibition at 10 uM relative to control; in short: as §2
NCI-H322M = assay: Antitumor activity against human NCI-H322M cells assessed as growth inhibition at 10 uM relative to control; in short: as §1
MDA-MB-231 = assay: Antitumor activity against human MDA-MB-231 cells assessed as growth inhibition at 10 uM relative to control; in short: as §1
T47D = assay: Antitumor activity against human T47D cells assessed as growth inhibition at 10 uM relative to control; in short: as §2
Hs-578T = assay: Antitumor activity against human Hs-578T cells assessed as growth inhibition at 10 uM relative to control; in short: as §1
BT-549 = assay: Antitumor activity against human BT-549 cells assessed as growth inhibition at 10 uM relative to control; in short: as §1
IGROV-1 = assay: Antitumor activity against human IGROV-1 cells assessed as growth inhibition at 10 uM relative to control; in short: as §1
SK-MEL-5 = assay: Antitumor activity against human SK-MEL-5 cells assessed as growth inhibition at 10 uM relative to control; in short: as §2
SK-OV-3 = assay: Antitumor activity against human SK-OV-3 cells assessed as growth inhibition at 10 uM relative to control; in short: as §2
SK-MEL-2 = assay: Antitumor activity against human SK-MEL-2 cells assessed as growth inhibition at 10 uM relative to control; in short: as §1
NCI-H23 = assay: Antitumor activity against human NCI-H23 cells assessed as growth inhibition at 10 uM relative to control; in short: as §1
A498 = assay: Antitumor activity against human A498 cells assessed as growth inhibition at 10 uM relative to control; in short: as §1
EKVX = assay: Antitumor activity against human EKVX cells assessed as growth inhibition at 10 uM relative to control; in short: as §1
PC-3 = assay: Antitumor activity against human PC-3 cells assessed as growth inhibition at 10 uM relative to control; in short: as §1
UO-31 = assay: Antitumor activity against human UO-31 cells assessed as growth inhibition at 10 uM relative to control; in short: as §2
MDA-MB-435 = assay: Antitumor activity against human MDA-MB-435 cells assessed as growth inhibition at 10 uM relative to control; in short: as §1

CC1=NN(c2nc(-c3ccc(Cl)cc3)c(C#N)c(N3CCOCC3)n2)C(=O)C1
inhibition of growth at 10 µM (OVCAR-5): 15.2% | inhibition of growth at 10 µM (TK-10): < 1% | inhibition of growth at 10 µM (SK-MEL-28): 12.9% | inhibition of growth at 10 µM (MCF7): 1% | inhibition of growth at 10 µM (HCT-15): 10.3% | inhibition of growth at 10 µM (A549): < 1% | inhibition of growth at 10 µM (SF-539): < 1% | inhibition of growth at 10 µM (HT-29): < 1% | inhibition of growth at 10 µM (NCI-H460): < 1% | inhibition of growth at 10 µM (ACHN): 26.4% | inhibition of growth at 10 µM (OVCAR-8): < 1% | inhibition of growth at 10 µM (NCI-H226): 10.2% | inhibition of growth at 10 µM (786-0): 13.4% | inhibition of growth at 10 µM (UACC-62): 21% | inhibition of growth at 10 µM (CCRF-CEM): 14.1% | inhibition of growth at 10 µM (CAKI-1): 29.9% | inhibition of growth at 10 µM (K562): < 1% | inhibition of growth at 10 µM (HL-60): 18.2% | inhibition of growth at 10 µM (MOLT-4): < 1% | inhibition of growth at 10 µM (LOX IMVI): 24.5% | inhibition of growth at 10 µM (SF-268): < 1% | inhibition of growth at 10 µM (NCI-H522): 21.1% | inhibition of growth at 10 µM (U-251): < 1% | inhibition of growth at 10 µM (SN12C): 112% | inhibition of growth at 10 µM (HCC 2998): < 1% | inhibition of growth at 10 µM (RXF 393): 56.6% | inhibition of growth at 10 µM (COLO 205): < 1% | inhibition of growth at 10 µM (NCI/ADR-RES): < 1% | inhibition of growth at 10 µM (DU-145): < 1% | inhibition of growth at 10 µM (SR): < 1% | inhibition of growth at 10 µM (SNB-19): < 1% | inhibition of growth at 10 µM (NCI-H322M): < 1% | inhibition of growth at 10 µM (MDA-MB-231): < 1% | inhibition of growth at 10 µM (T47D): < 1% | inhibition of growth at 10 µM (Hs-578T): 45.4% | inhibition of growth at 10 µM (BT-549): 33.9% | inhibition of growth at 10 µM (IGROV-1): 19% | inhibition of growth at 10 µM (SK-MEL-5): < 1% | inhibition of growth at 10 µM (SK-OV-3): 13.4% | inhibition of growth at 10 µM (SK-MEL-2): 12.9% | inhibition of growth at 10 µM (NCI-H23): 19.3% | inhibition of growth at 10 µM (A498): 42% | inhibition of growth at 10 µM (EKVX): 11.2% | inhibition of growth at 10 µM (PC-3): < 1% | inhibition of growth at 10 µM (UO-31): 28.1% | inhibition of growth at 10 µM (MDA-MB-435): 12.2%

Cc1cc(C)n(-c2nc(-c3ccc(Cl)cc3)c(C#N)c(N3CCOCC3)n2)n1
inhibition of growth at 10 µM (OVCAR-5): < 1% | inhibition of growth at 10 µM (TK-10): < 1% | inhibition of growth at 10 µM (SK-MEL-28): < 1% | inhibition of growth at 10 µM (MCF7): < 16% | inhibition of growth at 10 µM (HCT-15): < 1% | inhibition of growth at 10 µM (A549): < 1% | inhibition of growth at 10 µM (SF-539): 16% | inhibition of growth at 10 µM (HT-29): < 1% | inhibition of growth at 10 µM (NCI-H460): < 1% | inhibition of growth at 10 µM (ACHN): 11.8% | inhibition of growth at 10 µM (OVCAR-8): < 1% | inhibition of growth at 10 µM (NCI-H226): 14% | inhibition of growth at 10 µM (786-0): 15.2% | inhibition of growth at 10 µM (UACC-62): < 1% | inhibition of growth at 10 µM (CCRF-CEM): < 1% | inhibition of growth at 10 µM (CAKI-1): 28.1% | inhibition of growth at 10 µM (K562): < 1% | inhibition of growth at 10 µM (HL-60): < 1% | inhibition of growth at 10 µM (MOLT-4): 13.3% | inhibition of growth at 10 µM (LOX IMVI): 20.1% | inhibition of growth at 10 µM (SF-268): 14.4% | inhibition of growth at 10 µM (NCI-H522): 14.3% | inhibition of growth at 10 µM (U-251): < 1% | inhibition of growth at 10 µM (SN12C): 12.8% | inhibition of growth at 10 µM (HCC 2998): < 1% | inhibition of growth at 10 µM (RXF 393): 30.5% | inhibition of growth at 10 µM (COLO 205): 18.9% | inhibition of growth at 10 µM (NCI/ADR-RES): 10.6% | inhibition of growth at 10 µM (DU-145): < 1% | inhibition of growth at 10 µM (SR): < 1% | inhibition of growth at 10 µM (SNB-19): 14.2% | inhibition of growth at 10 µM (NCI-H322M): < 1% | inhibition of growth at 10 µM (MDA-MB-231): 28.8% | inhibition of growth at 10 µM (T47D): 22.1% | inhibition of growth at 10 µM (Hs-578T): 12.3% | inhibition of growth at 10 µM (BT-549): 30.5% | inhibition of growth at 10 µM (IGROV-1): 23.4% | inhibition of growth at 10 µM (SK-MEL-5): 14.5% | inhibition of growth at 10 µM (SK-OV-3): 15.2% | inhibition of growth at 10 µM (SK-MEL-2): < 1% | inhibition of growth at 10 µM (NCI-H23): 16% | inhibition of growth at 10 µM (A498): 46.3% | inhibition of growth at 10 µM (EKVX): 34.9% | inhibition of growth at 10 µM (PC-3): < 1% | inhibition of growth at 10 µM (UO-31): 45.2% | inhibition of growth at 10 µM (MDA-MB-435): < 1%
